T cell modulator: T cell immune modulation candidate; 2C CD8+ T cell-vesicle binding, flow cytometry; stronger effect = lower value; response (vesicle binding), % at 7 µM; 0.068% of 330,000 active; AID 2052;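 active = response, share of CD8 T cells binding vesicles, and their 90th percentile fluorescence all below set limits, cut at about 80% in these data, passing the limit was not always enough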;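 also: values below 100% mean blocked vesicle binding to the CD8+ T cells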
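Test system: purified 2C TCR transgenic mouse naive CD8+ T cells. Probe or stimulus: QL9-peptide-loaded Drosophila micro-vesicles bearing Ld, ICAM-1 and B7-1. Incubation: binding step 1.5 h, 37 °C, antibody labelling 20 min, ice. Measured by: flow cytometry of vesicle-bound cells.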
Glyco luc inh: N-linked glycosylation inhibition; D54 ERlucT glycosylation luciferase reporter, 24 h; percent of 100 nM tunicamycin response; reporter increase, % at 12.5 µM; 0.23% of 360,000 active; AID 588692;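 active = mean luciferase reporter signal, scaled so untreated is 0 and the glycosylation-blocking control 100, at or above a set limit in every replicate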;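 also: luciferase carries N-glycosylation sites so blocking glycosylation raises the light; 0% = median of neutral control wells and 100% = median of 100 nM tunicamycin wells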
ALR inh: blocks human ALR sulfhydryl oxidase activity; P55789; purified ALR, DTT oxidation, H2O2 HRP-luminol luminescence; inhibition, % (concentration not given with the values); 3.8% of 290,000 active; AID 485317;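 active = mean replicate inhibition above about 79%, with every replicate also reaching it, limit read from the data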
Target sequence (P55789 whole entry, looked up): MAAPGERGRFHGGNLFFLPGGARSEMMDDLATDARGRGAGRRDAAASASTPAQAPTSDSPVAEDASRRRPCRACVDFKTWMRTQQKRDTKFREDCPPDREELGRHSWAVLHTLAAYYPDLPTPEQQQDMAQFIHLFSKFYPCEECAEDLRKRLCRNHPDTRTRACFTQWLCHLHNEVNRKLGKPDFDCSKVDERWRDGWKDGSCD
Active calls of the source: *; i = inactive; . = not tested or not shown. Only a selection was taken, and hits are over-represented in it overall.

SMILES | T cell modulator | Glyco luc inh | ALR inh
O=C1c2nc3cc(-c4ccco4)[nH]n3c(=O)c2CN1C1CCCCC1 | i | 2 | 13
O=C1NCCSC1c1ccccc1 (stereo not drawn) | 295 | 0 | -1
CCOC(=O)C1CCN(c2c(NCCCN(CC)c3ccccc3)c(=O)c2=O)CC1 | 222 | 0 | 90*
CC(C)N(C(=O)c1ccc(C(=O)Nc2ccc([N+](=O)[O-])cc2)cc1)C(C)C | 606 | 0 | 0
CC1(C)CC(CCC(=O)NC(=S)Nc2ccccc2Cl)C(=O)O1 (stereo not drawn) | 148 | -1 | 3
Cc1ccccc1NN=Nc1nc2c([nH]1)c(=O)n(C)c(=O)n2C | 319 | 5 | .
COc1ccc(NC(=O)CSc2nncs2)cc1S(=O)(=O)N1CCCCC1 | 213 | 2 | -5
Nc1ccc(NC(=O)CCN2CCOCC2)cc1 | 165 | 2 | 93*
Cc1ccc2nc(-c3ccccc3)cc(C(=O)N3CCN(S(=O)(=O)c4c(C)noc4C)CC3)c2c1 | 343 | -2 | -9
CC1CCN(CC(=O)Nc2ccc(S(=O)(=O)N3C(C)CCCC3C)cc2)CC1 (stereo not drawn) | 214 | -7 | .
COc1ccc(C(=S)Nc2ccc(N(C)C)cc2)cc1 | 312 | -8 | 99*
Cc1cc(C)cc(N2C(=O)CSC2c2ccccn2)c1 (stereo not drawn) | 273 | -3 | 99*
COc1ccc(NC(=O)N(C)C[C@H]2Oc3ccc(NC(=O)NC4CCCCC4)cc3C(=O)N([C@H](C)CO)C[C@@H]2C)cc1 | 612 | 2 | -10
COc1cc(/C=C/C(=O)OCC(=O)N2CCc3ccccc3C2)ccc1O | 500 | -3 | 21
CC(C)C(c1nnnn1C1CCCC1)N1CCCc2ccccc21 (stereo not drawn) | 257 | -4 | 25
COc1ccccc1N=c1scc(-c2ccc3c(c2)NC(=O)CO3)n1CC1CCCO1 (stereo not drawn) | 146 | -5 | 99*
COc1ccc(/C=N/NC(=O)c2ccncc2)cc1OC | 233 | 3 | -5
COc1ccc([C@H]2CC(=O)C=C(c3c(OC)cccc3OC)C2)cc1 | 191 | 29* | -1
COc1ccc(C)cc1NC(=O)c1cc2c(s1)CCC2 | 254 | 2 | 94*
CCCCc1nnc(NC(=O)CSc2nc(O)c(Cc3ccccc3)c(=O)[nH]2)s1 | 179 | -2 | 99*
COc1ccc(C(=O)CCN2CCCC(C)C2)cc1 (stereo not drawn) | 215 | -2 | 8
CCCN1C(=O)/C(=C2/C=Cc3ccccc3N2CC)SC1=S | 57 | -2 | 10
COC(=O)c1ccc2c(=O)[nH]c(CSc3nc(C)cs3)nc2c1 | 308 | 3 | 1
CC(OC(=O)C1CCCCC1)C(=O)Nc1cccc([N+](=O)[O-])c1 (stereo not drawn) | 199 | -2 | .
CC(O)(c1ccc(F)c(F)c1)c1nc(/C=C/c2ccccc2)cs1 (stereo not drawn) | . | 0 | .
SMILES | T cell modulator | Glyco luc inh | ALR inh
O=[N+]([O-])c1ccc(CN2CC(N3CCC(Cc4ccccc4)CC3)CS2(=O)=O)cc1 (stereo not drawn) | . | -3 | .
CC(C)CCSc1nnc(N)s1 | 254 | 0 | 0
CC1CCC/C(=C\c2ccc(O)cc2)C1=O (stereo not drawn) | 314 | -3 | 92*
COc1cccc(-c2nc(CS(=O)(=O)CC(=O)NC3CCCCCC3)c(C)o2)c1 | 252 | 0 | 98*
N#Cc1c(-c2cccs2)nc(SCC(=O)c2cccs2)[nH]c1=O | 211 | 2 | 98*
O=C(NC1CCCCC1)c1cccnc1Sc1ccccc1 | 372 | 2 | .
Cc1nc(C)c(C(=O)NNS(=O)(=O)c2ccc3ccccc3c2)s1 | 546 | 0 | 37
O=C1C2CCCN2C(c2cccs2)N1c1ccc(F)cc1 (stereo not drawn) | 412 | -1 | 0
CCOC(=O)CSc1nc2ccccc2c(=O)n1C1CCCC1 | 199 | 1 | -7
CC[n+]1c(/C=C(\C)Nc2ccccc2)sc2ccccc21 | 226 | 2 | 89*
O=C(CSc1ncc(-c2ccccc2)[nH]1)Nc1ccccc1F | 143 | -1 | 12
CCCCc1ccc(NC(=O)CSc2nc(=O)n(CCN(CC)CC)c3c2CCCC3)cc1 | 310 | -9 | 98*
O=C(O)CCCn1cc(NC(=O)COc2ccccc2)cn1 | 353 | 2 | -9
Cc1ccc(CNc2ccc3c(c2)ncn3C(C)(C)C)cc1 | 142 | -7 | 89*
Cc1ccc(NCc2nc3ccccc3n2C)cc1 | 288 | -1 | -2
CSc1nc(SCc2ccccc2)[nH]c(=O)n1 | . | 2 | .
Cc1cccc(C(=O)Nc2ccc(C(=O)c3ccncc3)cc2)c1 | . | 0 | .
CCOc1ccc(S(=O)(=O)N2CCCC(C(=O)NCC3CCCO3)C2)cc1 (stereo not drawn) | 565 | -1 | -5
Cc1c(C(=O)Nc2cc(S(=O)(=O)N3CCOCC3)ccc2N2CCN(C)CC2)oc2ccccc12 | 217 | 0 | -2
COc1ccc(-c2ccc(=O)n(Cc3ccccc3)n2)cc1 | 200 | -5 | -4
CCOC(=O)C1CCCN(c2c(NCCc3cccc(C)c3)c(=O)c2=O)C1 (stereo not drawn) | 466 | 2 | -5
O=C(Nc1ccccc1)Nc1ccc(O)c2ccccc12 | 59 | . | 87*
CCOC(=O)C1CCN(c2c(N3CCN(c4ccccc4OC)CC3)c(=O)c2=O)CC1 | . | 0 | .
C=CCSc1nnc2c(n1)OC=Nc1ccccc1-2 | 209 | 0 | 9
COc1ccc(-c2c(C)oc3cc(O)cc(O)c3c2=O)cc1OC | 760 | 0 | .
SMILES | T cell modulator | Glyco luc inh | ALR inh
CCCCC(=O)NC(=S)Nc1cccc(C(=O)O)c1 | 158 | -2 | 1
Nc1ncc2c(n1)-c1ccoc1CC2 | 124 | 1 | 89*
N#C/C(=C\c1ccc(O)c(O)c1)C(=O)Nc1ccccc1 | 636 | -2 | 99*
NC(=O)c1cnccc1C=Cc1ccccc1 | . | 1 | .
COc1ccc2ccccc2c1/C=N/Nc1cccc(C(=O)O)c1 | 202 | -1 | -11
O=C1CSC(=S)N1/N=C/c1cc(Br)ccc1O | 154 | . | 98*
C/C(=N\Nc1ccc(C(=O)O)cc1)c1ccc(S(=O)(=O)NCc2ccco2)cc1 | 196 | 1 | 52
CC(C)C(=O)c1cn(CC(=O)N2CCCc3ccccc32)c2ccccc12 | 102 | -3 | -3
